Measurements reported in ChEMBL document CHEMBL4043301, “Tetrahydroquinoline Ring as a Versatile Bioisostere of Tetralin for Melatonin Receptor Ligands” (J Med Chem, 2018).

What was measured:
Homo sapiens = organism: Homo sapiens; assay: Selectivity ratio of Ki for human MT1 receptor to Ki for human MT2 receptor
[1] = molecular target: T1, Melatonin receptor type 1B (Homo sapiens) (UniProt P49286); assay: (§1) Intrinsic activity at human MT2 receptor expressed in CHO cell membranes after 1 hr by [35S]GTPgammaS binding assay; assay type: functional
T1 sequence (whole entry): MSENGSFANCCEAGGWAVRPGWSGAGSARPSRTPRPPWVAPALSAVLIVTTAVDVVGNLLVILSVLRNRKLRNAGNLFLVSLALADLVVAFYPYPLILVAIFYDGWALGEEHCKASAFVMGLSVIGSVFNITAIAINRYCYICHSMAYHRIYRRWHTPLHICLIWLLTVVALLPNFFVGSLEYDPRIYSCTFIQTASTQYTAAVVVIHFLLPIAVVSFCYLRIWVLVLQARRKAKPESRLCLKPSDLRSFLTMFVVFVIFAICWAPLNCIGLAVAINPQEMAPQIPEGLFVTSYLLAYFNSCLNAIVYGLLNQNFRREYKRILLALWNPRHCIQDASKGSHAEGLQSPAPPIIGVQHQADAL
In short: (§2)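 CHO-MT1 or MT2 membranes (20 µg/mL) were incubated with drug and 0.2 nM [35S]GTPγS for 1 h at room temperature. Buffer was 20 mM HEPES pH 7.4, 100 mM NaCl, 3 µM GDP, 3 mM MgCl2, 20 µg/mL saponin. Nonspecific binding was set with 10 µM GTPγS, followed by filtration. Seven concentrations in duplicate gave Emax, relative to 1 µM melatonin. Emax is the arithmetic mean ± SEM of ≥2 experiments.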

[2] = molecular target: T2, Melatonin receptor type 1B (Homo sapiens, UniProt P49286); assay: Displacement of 2-[125I]-Iodomelatonin from human MT2 receptor expressed in CHO cell membranes after 120 mins by filter binding method
T2 sequence (P49286 whole entry): T1 sequence (whole entry)
In short: (§3)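 Membranes from CHO cells stably expressing human MT1 or MT2 were incubated with 20 pM 2-[125I]-iodomelatonin and test drug in 50 mM Tris-HCl pH 7.4, 5 mM MgCl2, for 120 min at 37 °C. Nonspecific binding was set with 1 µM melatonin. Filtration onto PEI-soaked GF/B filters. Seven concentrations in duplicate gave IC50, converted to Ki by Cheng-Prusoff. Ki is the geometric mean of ≥2 experiments.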

[3] = molecular target: T3, Melatonin receptor type 1A (Homo sapiens, UniProt P48039); assay: Intrinsic activity at human MT1 receptor expressed in CHO cell membranes after 1 hr by [35S]GTPgammaS binding assay; assay type: functional; in short: as §2
[4] = molecular target: T3, Melatonin receptor type 1A; assay: Displacement of 2-[125I]-Iodomelatonin from human MT1 receptor expressed in CHO cell membranes after 120 mins by filter binding method; in short: as §3
[5] = molecular target: T2, Melatonin receptor type 1B; assay: as §1; assay type: functional; in short: as §2

T3 sequence (P48039 whole entry): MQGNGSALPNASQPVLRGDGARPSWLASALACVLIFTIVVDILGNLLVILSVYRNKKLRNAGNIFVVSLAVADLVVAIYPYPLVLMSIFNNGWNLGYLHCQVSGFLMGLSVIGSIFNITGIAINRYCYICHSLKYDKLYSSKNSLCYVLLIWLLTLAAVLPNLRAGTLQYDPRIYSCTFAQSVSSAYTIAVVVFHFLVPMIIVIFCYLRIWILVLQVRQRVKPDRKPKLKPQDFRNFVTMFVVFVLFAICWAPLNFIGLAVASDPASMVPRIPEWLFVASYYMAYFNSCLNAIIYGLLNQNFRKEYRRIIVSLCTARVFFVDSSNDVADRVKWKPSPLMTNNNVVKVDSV

| Ratio Ki (Homo sapiens) | Emax [1] | Ki [2] | Emax [3] | Ki [4] | EC50 [5] | EC50 [3] | Compound |
| --- | --- | --- | --- | --- | --- | --- | --- |
| 7.4 | 30% | 3.8 nM | 16% | 28 nM | – | – | CCC(=O)NCC1=C(c2ccccc2)c2ccccc2CC1 |
| 3.9 | – | 110 nM | – | 430 nM | – | – | CC(=O)NCC1CNc2ccccc2C1 (racemic) |
| 16 | 75% | 0.22 nM | 56% | 3.5 nM | – | – | CCC(=O)NC[C@@H]1CCc2ccccc2[C@@H]1c1ccccc1 (racemic) |
| 59 | 28% | 1 nM | – | 59 nM | 3 nM | – | CC(=O)NCC1Cc2ccccc2N(Cc2ccccc2)C1 (racemic) |
| 5.2 | 47% | 47 nM | – | 246 nM | 80 nM | – | CC(=O)NCC1Cc2ccccc2N(CCc2ccccc2)C1 (racemic) |
| – | 29% | – | 30% | – | – | – | CC(=O)NCC1Cc2ccccc2N(c2ccccc2)C1 (single isomer, unassigned; (-)) [listing 2 of 2 here] |
| 11 | 41% | 2 nM | 29% | 22 nM | 1 nM | 20 nM | CCC(=O)NC1Cc2ccccc2N(c2ccccc2)C1 (racemic) |

Second part, the compound before the results:

| Compound | Ratio Ki (Homo sapiens) | Emax [1] | Ki [2] | Emax [3] | Ki [4] | EC50 [5] | EC50 [3] |
| --- | --- | --- | --- | --- | --- | --- | --- |
| CCC(=O)NC[C@@H]1CN(C)c2ccccc2[C@@H]1c1ccccc1 (racemic) | 7.1 | 75% | 0.48 nM | 82% | 3.4 nM | – | – |
| CCC(=O)NC1Cc2ccccc2N(Cc2ccccc2)C1 (racemic) | 149 | – | 6 nM | – | 892 nM | > 10000 nM | – |
| CC(=O)NCC1Cc2ccccc2N(c2ccccc2)C1 (single isomer, unassigned; (-)) [listing 1 of 2 here] | – | – | 1.38 nM | – | 3.02 nM | – | – |
| CC(=O)NCC1Cc2ccccc2N(c2ccccc2)C1 (racemic) [listing 1 of 2 here] | – | – | 0.3 to 1.2 nM | – | 2.4 to 3 nM | > 10000 nM | > 10000 nM |
| CCC(=O)NC[C@@H]1CCc2ccccc2[C@H]1c1ccccc1 (racemic) | 270 | 78% | 0.23 nM | 61% | 62 nM | – | – |
| CC(=O)NCC1Cc2ccccc2N(c2ccccc2)C1 (stereo in doubt; (+)-15e) [listing 1 of 2 here] | – | – | 0.78 nM | – | 1.58 nM | – | – |
| CC(=O)NCC1Cc2ccccc2N(c2ccccc2)C1 (stereo in doubt; (+)-15e) [listing 2 of 2 here] | – | 5% | – | 25% | – | – | – |
| CC(=O)NCC1Cc2ccccc2N(C)C1 (racemic) | 5.5 | 32% | 15 nM | – | 83 nM | 10 nM | > 10000 nM |
| CCN1CC(CNC(C)=O)Cc2ccccc21 (racemic) | 20 | 59% | 1 nM | – | 20 nM | 7 nM | > 10000 nM |
| CC(=O)NCC1Cc2ccccc2N(c2ccccc2)C1 (racemic) [listing 2 of 2 here] | 10 | 10% | – | 27% | – | – | – |
